Data on two compounds can be found in ChEMBL document CHEMBL4616588, “High content phenotypic screening identifies serotonin receptor modulators with selective activity upon breast cancer cell cycle and cytokine signaling pathways” (Bioorg Med Chem, 2020).

Experiment [1] relates to T47D. In words: Effect on TNFR1 pathway in human T47D cells assessed as fold enrichment in MAPK targets/nuclear events mediated by MAP kinases incubated for 24 hrs relative to control. The format is functional. The essentials:
(§1)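 T47D cells were seeded in 6-well plates for 24 h, then drug-treated for 24 h. RNA was extracted with on-column DNase digestion and checked by A260/A280, and concentrations were normalized. 100 ng RNA was run on the nCounter PanCancer Pathways Panel. Data were normalized per NanoString protocol, and the advanced analysis module calculated differential ratios against DMSO.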

Experiment [2] concerns HCC1954. As to the kind of experiment: Antiproliferative activity against human HCC1954 cells assessed as cell viability incubated for 72 hrs Alamar blue assay. In kind it is functional, cell-based. The following applies: HCC1954, 72 h. The essentials: (§2)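 Parental cells in DMEM with 10% FBS and 2 mM L-glutamine at 37 °C, 5% CO2. Seeded in 96-well plates at a line-optimized density (HCC1954 and T47D, 3000 cells/well) and grown 24 h before treatment. Compounds were incubated 72 h, with 0.1% DMSO (v/v) controls. Alamar Blue was added at 10% v/v for 3 h. Fluorescence was read at ex 540/em 590 nm and normalized to plate DMSO wells.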
A general note: Alamar Blue is a resazurin reagent that responds to reducing activity.

The subject of experiment [3] is T47D. As to the kind of experiment: Effect on TNFR1 pathway in human T47D cells assessed as fold enrichment in MAP kinase activation genes incubated for 24 hrs relative to control. The format is functional. The essentials:
as §1

The subject of experiment [4] is T47D. In words: Effect on TNFR1 pathway in human T47D cells assessed as fold enrichment in RAF-independent MAPK1/3 activation genes incubated for 24 hrs relative to control. The format is functional. The essentials: as §1
Experiment [5] concerns HCC1954. As to the kind of experiment: Antiproliferative activity against human HCC1954 cells assessed as reduction in cell number at 1 uM incubated for 72 hrs Alamar blue assay. In kind it is functional, cell-based. Summed up:
as §2

The subject of experiment [6] is T47D. As to the kind of experiment: Antiproliferative activity against human T47D cells assessed reduction in cell number at 10 uM incubated for 72 hrs by Alamar blue assay. In kind it is functional, cell-based. The essentials:
as §2

For experiment [7], the system named is T47D. As to the kind of experiment: Effect on TNFR1 pathway in human T47D cells assessed as fold enrichment in TNFR1-induced proapoptotic signaling incubated for 24 hrs relative to control. In kind it is functional. The essentials:
as §1

The subject of experiment [8] is T47D. In words: Antiproliferative activity against human T47D cells assessed as cell viability incubated for 72 hrs Alamar blue assay. In kind it is functional, cell-based. The essentials:
as §2

In experiment [9] the test system is T47D. In words: Induction of morphological changes in human T47D cells at 10 uM incubated for 48 hrs by Hoechst 33342, SYTO14, Phalloidin-594, Wheat germ agglutinin-594, Concavalin-488, MitoTracker DeepRed staining based wide field fluorescent microscopic method. The format is functional, cell-based. Summed up:
(§3)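 Parental HCC1954 or T47D cells were seeded at 3000 cells/well in 96-well or 1500 cells/well in 384-well optical imaging plates and grown 24 h. Compounds were given for 48 h at up to 10 μM, with 0.1% DMSO and 0.3 μM staurosporine controls. Cells were fixed in 4% paraformaldehyde for 30 min at RT, then Cell Painting stained for 30 min in the dark […]. Imaging used wide-field fluorescence, and nuclei were segmented from the Hoechst channel and counted.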

Experiment [10] concerns HCC1954. As to the kind of experiment: Induction of morphological changes in human HCC1954 cells assessed as number of nuclei incubated for 48 hrs by Hoechst 33342, SYTO14, Phalloidin-594, Wheat germ agglutinin-594, Concavalin-488, MitoTracker DeepRed staining based wide field fluorescent microscopic method. The format is functional, cell-based. The following applies: HCC1954, 48 h. The essentials: as §3

The subject of experiment [11] is T47D. As to the kind of experiment: Induction of cell cycle arrest in human T47D cells assessed as downregulation in CCNA2 RNA incubated for 24 hrs. The format is functional, cell-based. Summed up: as §1
Experiment [12] relates to T47D. In words: Effect on TNFR1 pathway in human T47D cells assessed as fold enrichment in AP1 family of transcription factors incubated for 24 hrs relative to control. The format is functional. The essentials:
as §1

The subject of experiment [13] is T47D. As to the kind of experiment: Antiproliferative activity against human T47D cells assessed reduction in cell number at 1 uM incubated for 72 hrs by Alamar blue assay. The format is functional, cell-based. Summed up:
as §2

For experiment [14], the system named is T47D. As to the kind of experiment: Effect on cell cycle pathway in human T47D cells assessed as fold enrichment in mitotic genes incubated for 24 hrs relative to control. The format is functional. The essentials: as §1
In experiment [15] the test system is T47D. In words: Effect on cell cycle pathway in human T47D cells assessed as fold enrichment in cell cycle genes incubated for 24 hrs relative to control. In kind it is functional. The essentials:
as §1

Experiment [16] relates to HCC1954. In words: Induction of morphological changes in human HCC1954 cells at 10 uM incubated for 48 hrs by Hoechst 33342, SYTO14, Phalloidin-594, Wheat germ agglutinin-594, Concavalin-488, MitoTracker DeepRed staining based wide field fluorescent microscopic method. The format is functional, cell-based. The essentials:
as §3

Experiment [17] concerns T47D. In words: Induction of cell cycle arrest in human T47D cells assessed as downregulation in CCNE2 RNA incubated for 24 hrs. The format is functional, cell-based. Summed up:
as §1

Experiment [18] concerns T47D. In words: Effect on cell cycle pathway in human T47D cells assessed as fold enrichment in G1/S transition genes incubated for 24 hrs relative to control. The format is functional. The essentials: as §1
Experiment [19] relates to HCC1954. As to the kind of experiment: Antiproliferative activity against human HCC1954 cells assessed as reduction in cell number at 10 uM incubated for 72 hrs Alamar blue assay. In kind it is functional, cell-based. The essentials:
as §2

Experiment [20] has as its system T47D. In words: Induction of cell cycle arrest in human T47D cells assessed as downregulation in CCND1 RNA incubated for 24 hrs. In kind it is functional, cell-based. Summed up:
as §1

Experiment [21] has as its system T47D. In words: Induction of morphological changes in human T47D cells assessed as number of nuclei incubated for 48 hrs by Hoechst 33342, SYTO14, Phalloidin-594, Wheat germ agglutinin-594, Concavalin-488, MitoTracker DeepRed staining based wide field fluorescent microscopic method. The format is functional, cell-based. Summed up: as §3
In experiment [22] the test system is T47D. As to the kind of experiment: Effect on cell cycle pathway in human T47D cells assessed as fold enrichment in S Phase genes incubated for 24 hrs relative to control. The format is functional. Summed up:
as §1

Experiment [23] has as its system T47D. In words: Effect on cell cycle pathway in human T47D cells assessed as fold enrichment in cell cycle checkpoint genes incubated for 24 hrs relative to control. In kind it is functional. Summed up: as §1

The structures appear in SMILES notation. Calls of active or inactive are those of the source. The calls are words filed in the database; no cut-off is given here. Where only a bound is given, the exact number is not on record here.

With `CN(C)CCCN1c2ccccc2Sc2ccc(C(F)(F)F)cc21` [TRIFLUPROMAZINE], the “fold change (FC)” value with T47D [1] is given as 1.015; in the experiment on T47D [3], 6.02; in the experiment on T47D [4], 6.96; in the experiment with T47D [7] it was 17.4; with T47D [12], 14.91; in the experiment with T47D [14], 7.55. The “fold change (FC)” value in the experiment on T47D [15] came out at 7.33; in the experiment on T47D [18] it was 11.45; with T47D [22] it was 10.15; in the experiment with T47D [23], 11.45. Besides, the EC50 – broadly, the concentration at which the effect is half-maximal – was over 10 µM with HCC1954 [2], 8.6 µM in the experiment on T47D [8], over 10 µM in the experiment with HCC1954 [10] and 5.4 µM in the experiment on T47D [21]. Also, the result with HCC1954 [5], with T47D [13], in the experiment with HCC1954 [16] and in the experiment on HCC1954 [19] was inactive. Moreover, the result in the experiment on T47D [6], with T47D [9], in the experiment on T47D [11], in the experiment with T47D [17] and in the experiment with T47D [20] was Active.

As for `CNCCCC1c2ccccc2C=Cc2ccccc21` [PROTRIPTYLINE], the EC50 is over 10 µM in the experiment on HCC1954 [2], over 10 µM with T47D [8], over 10 µM in the experiment on HCC1954 [10] and 7.7 µM in the experiment on T47D [21]. Also, the result in the experiment on HCC1954 [5], in the experiment on T47D [13], in the experiment with HCC1954 [16] and with HCC1954 [19] was inactive. Moreover, the outcome in the experiment on T47D [6] and in the experiment on T47D [9] was Active.
